Screening results deposited in PubChem by Sanford-Burnham Center for Chemical Genomics.
Rows were chosen to be rich in hits. Some 2% of all compounds tested hit in one or more screens of this group.
SUMO1-SIM PPI – modulators of SUMO1 protein-protein interactions, primary screen, biochemical, uHTS; Small ubiquitin-related modifier 1 (Homo sapiens), P63165; SUMO1 binding to a labelled peptide, TR-FRET, 1 h; inhibition, % at 20 µM; 360,000 compounds, 0.33% hits; AID 602429, 2012; in the data active = inhibition above about 37%
LMPTP inh – LMPTP phosphatase inhibitors, primary screen, biochemical, fluorescence intensity, uHTS | inhibition, % at 20 µM | AID 651560, 2012 | Low molecular weight phosphotyrosine protein phosphatase (Homo sapiens), P24666 | 360,000 compounds, 0.22% hits | recombinant LMPTP-A, OMFP fluorogenic substrate;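 active = compounds that cut the enzyme signal by at least half of the control window in the single-dose screen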
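Assay system: LMPTP-A phosphatase enzyme | Input: 0.625 nM enzyme | Also added: Fluorogenic phosphatase substrate OMFP at 400 µM final | Compound dosing: One test concentration per compound, 20 µM, with 3% DMSO overall | Schedule: 50 min enzyme reaction at room temperature, protected from light | Signal: Fluorescence intensity | Benchmarks: no-enzyme and uninhibited controls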
CSN deneddyl inh – inhibitors of CSN-mediated cullin deneddylation, primary screen, biochemical, fluorescence polarization, uHTS. COP9 signalosome complex subunit 5 (Homo sapiens), Q92905. Purified CSN, SCF-Nedd8-OG deneddylation. inhibition, % at 12.5 µM. 360,000 compounds, 0.38% hits. AID 651999, 2013;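 active = pattern-corrected inhibition above about 35%, with an unprinted fluorescence ratio check between 0.5 and 1.5, limit read from the data, passing the limit was not always enough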
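Test system: purified human Csn5 enzyme expressed in HEK293T cells. Amount: 0.24 nM enzyme. Reagent: SCFSkp2-Nedd8OG substrate at 10 nM final. Schedule: 90 min incubation of compound, enzyme and substrate at room temperature. Detection: fluorescence polarization. Read-out: % inhibition of substrate cleavage by Csn5.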
DNMT1 inh – human DNMT1 methyltransferase inhibitors, primary screen, biochemical, molecular beacon, fluorescence, HinP1I cleavage, uHTS. DNA (cytosine-5)-methyltransferase 1 (Homo sapiens), P26358. inhibition (reported as % activation of signal), % at 10 µM. 360,000 compounds, 0.83% hits. AID 588458, 2011; in the data active = inhibition above about 50%
Target sequence (P26358 504-1616 limits assumed): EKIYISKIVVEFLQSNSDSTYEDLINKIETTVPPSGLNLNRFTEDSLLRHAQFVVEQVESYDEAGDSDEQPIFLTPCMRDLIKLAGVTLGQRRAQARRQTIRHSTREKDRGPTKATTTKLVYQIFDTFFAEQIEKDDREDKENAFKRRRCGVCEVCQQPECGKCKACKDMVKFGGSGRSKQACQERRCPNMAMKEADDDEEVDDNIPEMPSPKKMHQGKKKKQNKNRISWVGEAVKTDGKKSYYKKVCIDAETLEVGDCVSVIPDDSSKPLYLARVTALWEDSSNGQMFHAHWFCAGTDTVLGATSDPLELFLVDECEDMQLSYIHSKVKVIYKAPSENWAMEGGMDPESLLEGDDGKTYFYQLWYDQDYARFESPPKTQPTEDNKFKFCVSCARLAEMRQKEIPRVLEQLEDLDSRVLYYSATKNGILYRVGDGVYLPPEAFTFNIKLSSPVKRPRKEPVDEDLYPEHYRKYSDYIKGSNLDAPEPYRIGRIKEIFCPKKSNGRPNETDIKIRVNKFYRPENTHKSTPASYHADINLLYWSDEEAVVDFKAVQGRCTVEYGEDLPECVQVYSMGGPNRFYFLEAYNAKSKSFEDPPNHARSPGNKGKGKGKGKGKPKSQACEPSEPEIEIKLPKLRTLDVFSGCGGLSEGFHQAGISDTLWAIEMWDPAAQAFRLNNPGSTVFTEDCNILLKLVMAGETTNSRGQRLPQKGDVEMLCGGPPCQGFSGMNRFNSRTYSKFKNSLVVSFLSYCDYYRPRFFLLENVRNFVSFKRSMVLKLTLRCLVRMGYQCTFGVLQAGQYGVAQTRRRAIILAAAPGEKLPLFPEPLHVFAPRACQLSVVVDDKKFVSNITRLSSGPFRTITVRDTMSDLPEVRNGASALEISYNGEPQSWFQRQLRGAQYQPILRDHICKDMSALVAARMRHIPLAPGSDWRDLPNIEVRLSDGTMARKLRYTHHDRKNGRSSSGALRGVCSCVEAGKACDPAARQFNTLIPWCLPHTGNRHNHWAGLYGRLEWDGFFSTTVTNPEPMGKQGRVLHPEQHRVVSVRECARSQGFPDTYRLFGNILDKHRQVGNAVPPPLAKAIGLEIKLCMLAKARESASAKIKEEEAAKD
STEP block – STEP phosphatase inhibitors, primary screen, biochemical, fluorescence intensity, uHTS; Tyrosine-protein phosphatase non-receptor type 5 (Homo sapiens), P54829; recombinant STEP, OMFP fluorogenic substrate; inhibition, % at 20 µM; 360,000 compounds, 0.25% hits;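 active = inhibition at 20 µM, scaled per plate between control wells, above about 37%, limit read from the data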
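Measure: Control-normalized % inhibition with plate pattern correction | Test system: STEP phosphatase, cell-free reaction | Medium: pH 6.0 Bis-Tris with DTT and Tween 20 | Technique: Fluorescence, 480/540 nm | Times: Reaction 20 min, ambient temperature | Doses: Single compound dose of 20 µM, 1% DMSO final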
Scp-1 inhibitor – Scp-1 phosphatase inhibitors, primary screen, biochemical, colorimetric, uHTS. Carboxy-terminal domain RNA polymerase II polypeptide A small phosphatase 1 (Homo …. Recombinant Scp1, phosphopeptide, malachite green phosphate absorbance. inhibition, % at 20 µM. 340,000 compounds, 0.88% hits;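 active = inhibition above about 50% at 20 µM, limit read from the data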
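System: SCP-1 catalytic domain; Reagent: Phospho 17-mer peptide substrate; Doses: one concentration, 20 µM, with 1.0% DMSO; Incubation: 45 min room-temperature reaction, 5 min colour, 30 min stabiliser; Signal: Phosphate-binding colour reagent, absorbance read at 630 nm.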
Scp-1 conf – Scp-1 phosphatase inhibitors, retest, confirmation, biochemical, colorimetric, single concentration. 2,500 compounds, 61% hits. shares compounds with Scp-1 inhibitor. AID 540281, 2011. recombinant SCP-1 catalytic domain, phosphate release, malachite green absorbance. inhibition, % at 20 µM
Scp-1 MG ctr – colorimetric readout interference by compounds, confirmation, artefact control for Scp-1 inhibitor project, biochemical, single concentration. shares compounds with Scp-1 inhibitor. Colorimetric interference counterscreen, malachite green absorbance 630 nm. apparent inhibition (interference), % at 20 µM. 2,500 tested, under 10 active. AID 540313, 2011;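 note: compounds added after enzyme reaction finished so only phosphate colour detection is probed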
Scp1 DSF – Scp-1 binding by thermal shift, confirmation, orthogonal assay for Scp-1 inhibitor project, biophysical, differential scanning fluorimetry; Recombinant SCP1, Sypro Orange thermal shift Tm; shares compounds with Scp-1 inhibitor; 1,500 compounds, 25% hits; thermal shift relative to vanadate control, % at 40 µM;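 active = substances whose mean melting-temperature shift, as a percentage of the reference inhibitor's shift, reaches about 5.3%, limit read from the data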
Hits are given with their value; i = inactive; nt = no result given.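 Rule for the calls, unless noted: active = inhibition of at least 30% at 20 µM; inactive = the rest.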

SMILES	SUMO1-SIM PPI	LMPTP inh	CSN deneddyl inh	DNMT1 inh	STEP block	Scp-1 inhibitor	Scp-1 conf	Scp-1 MG ctr	Scp1 DSF
O=C(NCCc1ccccc1)C1CC(=O)N(c2ccc3c(c2)OCCO3)C1 (stereo not drawn)	i	i	i	i	i	i	i	i	nt
COCCn1c(SCC(=O)Nc2ccc3c(c2)OCCO3)nc2ccccc2c1=O	i	i	i	i	i	nt	nt	nt	nt
C=C(C)C(=O)Nc1cccc(C2=NOC3(C2)C[C@H](C(N)=O)N(C(=O)c2ccccc2C(=O)c2ccccc2)C3)c1 (stereo partly drawn)	92	i	i	97	i	84	78	i	i
CC(O)(c1ccccc1)c1ccc2ccccc2n1 (stereo not drawn)	i	i	i	i	i	i	nt	nt	nt
CCOC(=O)c1ccc2c(c1)N(C)C(=O)c1ccccc1S2	i	i	i	i	i	53	i	i	nt
CCS(=O)(=O)C1=NN2C(=N)/C(=C\c3ccc(OCCOc4cccc(OC)c4)c(OC)c3)C(=O)N=C2S1	i	i	i	i	i	67.1	65.1	i	11.2
CCOC(=O)c1ccc(NC(=O)CSc2nnc(-c3cccs3)n2C)cc1	i	i	i	i	i	105	i	i	nt
CCC1(C2C=COC=C2)NC(=O)NC1=O (stereo not drawn)	i	i	i	i	i	nt	nt	nt	nt
O=C(O)COc1ccccc1/C=C1\SC(=S)N(/N=C/c2ccccc2O)C1=O	i	i	i	i	i	62.7	59.0	i	8.2
C[n+]1cnn2c1SCC1(COC1)C2	i	i	i	i	i	104.3	i	i	nt
CCC1=NN2C(=N)/C(=C\c3cccn3-c3ccc(Cl)cc3)C(=O)N=C2S1	i	i	i	i	i	i	nt	nt	nt
CCOC(=O)C1(C)Oc2ccccc2C(C(=O)OC)=C1C(=O)OC (stereo not drawn)	i	i	i	i	i	94	53	i	i
C[N+]1=C(/C=C/Nc2ccccc2Cl)C(C)(C)c2ccccc21	i	i	i	i	i	99	79	i	i
C[N+]1(C)CCC(=C2c3ccccc3CC(=O)c3sccc32)CC1	i	i	i	i	i	97.1	i	i	nt
CC(=O)N1CCc2cc(S(=O)(=O)CCC(=O)N3CCN(c4ccccc4F)CC3)ccc21	i	i	i	i	i	i	nt	nt	nt
O=C(NC(Cc1ccccc1)c1nc2ccccc2[nH]1)C1CC(=O)N(c2ccc3c(c2)OCCO3)C1 (stereo not drawn)	i	i	i	i	i	72	34	i	i
COc1cc(NC(=S)N2CCCC(CO)C2)cc(OC)c1 (stereo not drawn)	i	i	i	i	i	70.1	i	i	nt
Cc1c(C(=O)NCCN2CCOC2=O)oc2c(F)cccc12	i	i	i	i	i	i	i	i	nt
COc1ccccc1CNc1nc(NCc2cccc(OC)c2OC)c2sccc2n1	i	i	i	i	i	nt	nt	nt	nt
CCC(=O)Nc1cccc(-c2nnc(SCC(=O)NCc3ccco3)n2C)c1	i	i	i	i	i	98	i	i	nt
Cc1ccccc1OCCC(=O)Nc1ccccc1C(=O)N1CCCCC1	i	i	i	i	i	i	nt	nt	nt
O=C(COC(=O)c1cccnc1Cl)NCc1ccco1	i	i	i	i	i	91.7	69.8	i	i
O=C(O)Cc1sc(N/N=C\c2ccccc2)nc1-c1ccccc1	i	i	i	90	i	54	75	i	18
C#Cc1ccc([C@@H]2C=C(C(=O)O)O[C@H](OCc3ccc(CO)cc3)C2)cc1	i	i	i	i	i	57	68	i	i
CCOCCCNC(=O)C1CCN(S(=O)(=O)c2ccc3nc4c(c(C(=O)O)c3c2)CCCCC4)CC1	i	i	i	i	i	i	nt	nt	nt
SMILES	SUMO1-SIM PPI	LMPTP inh	CSN deneddyl inh	DNMT1 inh	STEP block	Scp-1 inhibitor	Scp-1 conf	Scp-1 MG ctr	Scp1 DSF
CSc1ncnc2c1ncn2CCCN1CCN(Cc2c(C)cc(C)cc2C)CC1	i	i	i	i	i	nt	nt	nt	nt
O=C(NCc1ccco1)C1CCCN(S(=O)(=O)c2ccc(-n3cnnn3)cc2)C1 (stereo not drawn)	i	i	i	i	i	76	69	i	i
NC(=O)c1cc(S(=O)(=O)NCc2ccc(Br)cc2)cs1	i	i	i	i	i	i	i	i	nt
Cc1ccc(S(=O)(=O)NC(=O)Nc2ccc(OC(F)F)cc2)cc1	i	i	i	i	i	i	nt	nt	nt
O=C(NCCc1ccccc1)C1CC(=O)N(CCc2ccccc2)C1 (stereo not drawn)	i	i	i	i	i	i	i	i	nt
O=C(CSc1ccc2nnc(-c3ccccc3)n2n1)NCc1ccco1	i	i	i	i	i	54.6	i	i	nt
CC1(C)CC(N2CCOCC2)=CC(=[N+]2CCOCC2)C1	i	i	i	i	i	i	nt	nt	nt
C[C@H](CO)N1C[C@H](C)[C@@H](CN(C)C(=O)Nc2ccc(C(F)(F)F)cc2)Oc2ccc(NS(=O)(=O)c3cn(C)cn3)cc2C1=O	i	i	i	i	i	73	i	i	nt
COc1ccccc1-c1nc2cc3ccccc3cc2nc1-c1ccccc1	i	i	i	i	i	i	nt	nt	nt
CCOc1ccccc1NC(=O)C(OC(=O)C1CC1)c1ccccc1 (stereo not drawn)	i	i	i	i	i	i	nt	nt	nt
CCOC(=O)N1CCN(CC(O)COc2ccccc2C(C)C)CC1 (stereo not drawn)	i	i	i	i	i	i	nt	nt	nt
CC(C)CCCN1C(N(C)C)=NC[C@@H]1C	i	i	i	i	i	i	nt	nt	nt
CCN1C(=NCC2CC2)N[C@@H](c2cccc(C(F)(F)F)c2)C(C(=O)OC)=C1C	i	i	i	i	i	50.1	i	i	nt
O=C(CSc1nnc(CNC(=O)c2c(F)cccc2F)o1)NCc1ccco1	i	i	i	i	i	68.1	32.6	i	i
Cc1ccc(NCc2ccccc2O)cc1	i	i	i	i	i	i	nt	nt	nt
